Compound activity: PubChem BioAssay, Johns Hopkins Ion Channel Center
In the library only some 3.5% were active in any assay of this set; here they are far more common.
MrgX1 agonist – activates human MrgX1 receptor signaling; Q96LB2; MrgX1-HEK293 cells, Fluo-4 calcium fluorescence, agonist mode; stronger effect = higher value; B-score at 10 µM; 310,000 tested, 0.44% active;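 active = calcium response B-score plate-corrected fluorescence ratio at least 3 library SD, with starting fluorescence B-score inside 5 SD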
Target sequence (Q96LB2 whole entry, looked up): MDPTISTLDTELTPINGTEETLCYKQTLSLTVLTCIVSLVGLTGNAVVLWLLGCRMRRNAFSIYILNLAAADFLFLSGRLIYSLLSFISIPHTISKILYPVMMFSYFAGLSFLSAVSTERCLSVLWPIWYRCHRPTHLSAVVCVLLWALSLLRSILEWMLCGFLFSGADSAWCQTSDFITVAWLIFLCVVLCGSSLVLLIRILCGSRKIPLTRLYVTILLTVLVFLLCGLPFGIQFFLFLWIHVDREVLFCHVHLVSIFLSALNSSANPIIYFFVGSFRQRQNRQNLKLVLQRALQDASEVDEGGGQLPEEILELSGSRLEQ
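Material: MrgX1-expressing HEK293 cells / Dosing: compound as first of three additions / Incubation: overnight seeding, then 1 h dark dye loading / Signal: Fluo-4 NW calcium fluorescence / Evaluation: B-scored fluorescence response ratio / Benchmarks: positive and negative control wells on each plate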
RGS4 inh – inhibitors of human RGS4; P49798; HEK293 M3R/RGS4 inducible, Fluo-4 calcium flux; stronger effect = higher value; triggered by carbachol at its EC20; B-score at 10 µM; 310,000 tested, 0.45% active; AID 463165;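 active = B-score, a plate-corrected calcium signal, over three deviations above library mean, with baseline fluorescence within five deviations of library mean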;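 note: RGS4 expression induced by doxycycline in cells with stable M3 receptor; B-score is computed from the integrated fluorescence ratio over baseline after carbachol; higher B-score means a larger calcium signal and so more RGS4 inhibition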
Target sequence (P49798 whole entry, looked up): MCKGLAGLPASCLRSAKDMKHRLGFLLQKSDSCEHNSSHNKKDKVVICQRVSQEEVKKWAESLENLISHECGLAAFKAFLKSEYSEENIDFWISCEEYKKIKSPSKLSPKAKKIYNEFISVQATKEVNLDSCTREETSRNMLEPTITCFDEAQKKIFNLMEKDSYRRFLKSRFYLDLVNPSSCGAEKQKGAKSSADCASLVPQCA
MrgX1 antagonist – antagonists of human MrgX1 receptor. AID 588676. MRGX1-HEK293 calcium flux, Fluo-4, BAM8-22 antagonism; stronger effect = lower value. 310,000 tested, 1.3% active. B-score at 10 µM. Q96LB2;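 active = calcium-response B-score plate-corrected more than 3 library SD below zero, starting fluorescence within 5 deviations, no agonist response on first addition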;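 note: peak minus trough fluorescence over baseline after final BAM8-22 challenge near maximal dose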
MrgX1 allo act – allosterically activates human MrgX1 receptor signaling. Q96LB2. MrgX1-HEK293, Fluo-4 calcium flux, FDSS; stronger effect = higher value. B-score at 10 µM. 310,000 tested, 0.63% active. AID 588675;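 active = plate-corrected calcium response at least 3 library SD above typical, normal starting fluorescence, not activating the receptor alone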;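 note: compound read alongside a low EC10 to EC30 dose of BAM8-22 agonist; peak minus trough fluorescence over baseline measured at the second addition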
RGS4 act – RGS4 potentiation or activation. HEK293 M3R/inducible RGS4, carbachol calcium flux Fluo4; stronger effect = lower value. B-score at 10 µM. 310,000 tested, 0.92% active. AID 463111;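 active = B-score of the integrated calcium signal more than 4 SD below the library mean, with starting fluorescence not abnormally high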;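 note: negative B-score means reduced calcium response which marks RGS4 activation or potentiation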
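Also added: carbachol at ECmax as muscarinic agonist stimulus; Assay system: HEK293 cells with stable M3R and inducible RGS4; Timing: overnight RGS4 induction, 30 min dye load 37 °C, 20 min compound RT; Measured by: Fluo4-AM (2 µM) calcium-flux fluorescence, kinetic read.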
The depositor's hits bear a star; i = inactive; / = not tested or not shown.

SMILES | MrgX1 agonist | RGS4 inh | MrgX1 antagonist | MrgX1 allo act | RGS4 act
CC(C)N1CCN(Cc2ccc(OCc3ccccc3)cc2)CC1CCO (stereo not given) | i | i | i | i | -7.04*
CCCCOc1ccc(/C=N/NC(=O)c2csc(C)c2C)cc1 | i | i | i | i | -8.59*
COc1ccc(C(=O)Nc2cc(C(C)=O)c(/C=C/N(C)C)oc2=O)cc1 | i | i | -5.28* | i | i
C=CCNC(=O)COC(=O)c1ccc(Sc2nncn2C)c([N+](=O)[O-])c1 | i | i | -5.17* | i | i
O=C1CC(/C=C/c2ccc([N+](=O)[O-])cc2)=Nc2ccccc2N1 | i | i | i | i | i
COC(=O)c1cc(OC)c(OC)cc1NC(=S)NC(=O)c1ccco1 | i | i | i | i | i
CN1C(=O)C(N=Nc2ccccc2C(=O)O)N(C)C1=S (stereo not given) | 48.5* | i | i | i | i
O=c1ccc(-c2ccc(S(=O)(=O)Nc3cccc(Br)c3)o2)n[nH]1 | i | i | i | i | i
CCOc1ncccc1C(=O)OCC(=O)Nc1cccc(S(N)(=O)=O)c1 | i | i | i | i | i
CCOc1ccccc1N1CC(C(=O)Nc2cccc(S(=O)(=O)N3CCCCC3)c2)CC1=O (stereo not given) | i | i | i | i | i
C/C(=N\O)C(C)(C)Nc1ccc(F)cc1 | i | i | i | i | i
CC(=O)Nc1ccc(SCC(=O)OCC(=O)NC(=O)NCCC(C)C)cc1 | i | i | -7.35* | i | i
COc1ccc(C(=O)N2CCN(c3ccccc3OC)CC2)cc1 | i | i | i | i | i
COc1ccc(-c2oc3cccnc3c2/C=C/c2ccc(OC)c(OC)c2)cc1 | i | i | i | i | i
COC(=O)C1CC(c2c(OC)cc(OC)cc2OC)=NO1 (stereo not given) | i | i | i | i | i
CCOC(=O)c1c(NC(=S)Nc2ccccc2)sc2c1CCN(CCc1ccccc1)C2 | i | / | -5.03* | i | /
CCCCCCN1N=C(C)C(C(=O)c2ccc(Cl)cc2)C1=O (stereo not given) | 66.4* | i | i | i | i
O=C(NCc1ccccc1)c1sc(=S)n2c1[nH]c(=O)c1ccccc12 | 50.9* | i | i | i | i
CC1CCCN(CCCOc2ccc(Br)cc2Cl)C1 (stereo not given) | i | i | i | i | i
Cc1cc(C)n(C(=O)c2c([N+](=O)[O-])c(C)nn2C)n1 | i | i | -7.67* | i | i
O=C(Nc1ccc2c(c1)OCCO2)c1cc(-c2ccccn2)nc2ccc(Br)cc12 | i | i | i | i | i
COc1ccccc1N1CCN(C(=O)c2cc3c(C)nc4ccccc4c3o2)CC1 | i | i | i | i | -7.38*
O=C(N/N=C/c1c(O)ccc2ccccc12)c1ccc(Br)o1 | i | i | -4.99* | i | i
Oc1ccccc1C1=Nc2nc3ccccc3n2C(c2ccccc2)C1 (stereo not given) | i | i | i | 16.8* | i
CSc1nnc(NC(=O)c2cc(=O)c3cc(C)cc(C)c3o2)s1 | i | i | i | 10.5* | i
SMILES | MrgX1 agonist | RGS4 inh | MrgX1 antagonist | MrgX1 allo act | RGS4 act
O=C(OCc1nnc(-c2ccccc2)o1)c1cn(-c2ccccc2)nc1-c1ccccc1 | i | i | i | i | i
O=S(=O)(Nc1nc2ccccc2[nH]1)c1ccc2ccccc2c1 | i | i | i | i | -9.57*
O=C(O)c1ccc2c(c1)OCCCO2 | i | i | i | i | i
O=C(CNC(=O)C1CCCCC1)Nc1ccccc1 | i | i | i | i | i
C=CCOC(=O)C1CC=CCC1C(=O)Oc1ccc(F)cc1F (stereo not given) | i | i | i | i | i
C[C@H](c1ccccc1)n1nnc(COCc2ccccc2)c1C#CCOCc1ccccc1 | i | i | i | i | i
O=C(CSc1nc2ccccc2c(=O)n1-c1ccccc1Cl)Nc1cccc(S(=O)(=O)N2CCOCC2)c1 | i | i | i | i | i
CCN(CC)C(=O)c1sc2nc(-c3cccs3)cc(-c3cccs3)c2c1N | i | i | -7.17* | i | i
CCO[C@@H]1OC(C(=O)NCc2ccccc2)=C[C@H](c2coc3ccccc3c2=O)[C@H]1CCCO | i | i | -5.87* | i | i
O=C(O)Cc1sc(N/N=C\c2ccccc2)nc1-c1ccccc1 | i | i | -6.2* | i | i
CCN(c1ccccc1C(=O)O)S(=O)(=O)c1cccc2nsnc12 | i | i | i | i | i
O=C(Cc1ccccc1)NC(C(=O)O)C(O)c1ccc([N+](=O)[O-])cc1 (stereo not given) | i | i | i | i | i
Clc1cccc(CNc2nc(-c3cccnc3)nc3ccccc23)c1 | / | i | / | / | -9.23*
COc1ccc(-c2c(-c3ccc(OCC(=O)NN)cc3O)n[nH]c2C)cc1OC | i | i | i | i | i
Cc1cc(C)n2nc(SCC(=O)Nc3c(C)n(C)n(-c4ccccc4)c3=O)nc2n1 | i | i | -4.58* | i | i
CCOC(=O)C1CCN(C(=O)Nc2ccc3nc(-c4ccco4)c(-c4ccco4)nc3c2)CC1 | i | i | -4.99* | i | i
CCCc1ccc(OCC(=O)O)cc1 | i | i | i | i | i
CC1CC(C)CN(C(=O)C2CCN(S(=O)(=O)c3ccc4c(c3)CC(C)N4C(=O)C3CC3)CC2)C1 (stereo not given) | i | i | i | i | i
CCC(C(=O)NCc1ccco1)N(C(=O)CNS(=O)(=O)c1ccccc1)C1CCCCC1 (stereo not given) | i | i | i | i | i
COc1ccc(OC)c(Nc2nc(N(C)c3ccccc3)nc(N)c2[N+](=O)[O-])c1 | i | i | i | i | -8.1*
CSc1nc2c(c(=O)[nH]c(=O)n2C)n1Cc1ccccc1Cl | i | i | i | i | i
COc1cc(N/C=C(\C(C)=O)c2ccccc2)cc(OC)c1 | 30* | / | i | i | /
